Results from ChEMBL document CHEMBL6071194, “Building Metabolically Stable and Potent Anti-HIV Thioether-Lipid Analogues of Tenofovir Exalidex: A thorough Pharmacological Analysis” (J Med Chem, 2024).

Experiments:
[1] = Prodrug conversion in C57BL/6 mouse liver assessed as Cmax of TFV metabolite at 10 mg/kg, po measured for 24 hrs by LC-MS/MS analysis; format: ADME, organism-based; conditions: in vivo
How it was run: (§1)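 After a single 10 mg/kg gavage (10% EtOH/90% olive oil) in male C57BL/6 mice, liver, kidney and brain were collected at 1, 4 and 24 h (n = 3 per time point). Tissues were rinsed in ice-cold saline and homogenized in ice-cold PBS pH 7.4 (3× weight for brain, 5× for liver and kidney). Prodrug and TFV were measured by LC–MS/MS; AUC0–24h by the linear trapezoidal rule.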

[2] = Clearance in C57BL/6 mouse plasma at 3 mg/kg, iv measured for 8 hrs by LC-MS/MS analysis; format: ADME, organism-based; conditions: in vivo
How it was run: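 Male C57BL/6 mice got a single 3 mg/kg i.v. dose in 10% PEG-300, 10% Solutol HS-15 and 80% saline, n = 3 per time point. Retro-orbital blood was taken at 0.1–8 h and plasma prodrug measured by LC–MS/MS. AUC0–8h used the trapezoidal rule; Cl = Dose/AUC0–8h.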

[3] = Ratio of AUC (0 to 24 hrs) of prodrug to TFV metabolite in C57BL/6 mouse liver at 10 mg/kg, po measured for 24 hrs by LC-MS/MS analysis; format: ADME, organism-based; conditions: in vivo; how it was run: as §1
[4] = Therapeutic index, ratio of CC50 for HEK293T cells to IC50 for HIV-1 sub-type-C MJ4 infected in HEK293T cells; format: toxicity, cell-based; conditions: human, read-out: Ratio CC50/IC50
How it was run: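 HEK293T cells (2 × 10⁴/well) with HSA-formulated compound (5:1 molar), 3-fold dilutions, 48 h at 37 °C. […] IC50 from luciferase after single-cycle infection with HIV-like particles carrying MJ4 subtype C RT/IN, over the noncytotoxic range.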

[5] = Prodrug conversion in C57BL/6 mouse plasma assessed as AUC (0 to 24 hrs) of TFV metabolite at 10 mg/kg, po measured for 24 hrs by LC-MS/MS analysis; format: ADME, organism-based; conditions: in vivo
How it was run: (§2)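 Male C57BL/6 mice (8–12 weeks, 20–30 g) got a single gavage of 10 mg/kg in 10% EtOH/90% olive oil, n = 3 per time point with sparse sampling. Retro-orbital blood was taken at 0.25–24 h and plasma spun off. Prodrug and TFV were measured by LC–MS/MS.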

[6] = Prodrug conversion in C57BL/6 mouse plasma assessed as Cmax of TFV metabolite at 10 mg/kg, po measured for 24 hrs by LC-MS/MS analysis; format: ADME, organism-based; conditions: in vivo; how it was run: as §2
[7] = Prodrug conversion in C57BL/6 mouse liver assessed as Tmax of TFV metabolite at 10 mg/kg, po measured for 24 hrs by LC-MS/MS analysis; format: ADME, organism-based; conditions: in vivo; how it was run: as §1
[8] = Ratio of AUC (0 to 24 hrs) of prodrug to TFV metabolite in C57BL/6 mouse plasma at 10 mg/kg, po measured for 24 hrs by LC-MS/MS analysis; format: ADME, organism-based; conditions: in vivo; how it was run: as §2
[9] = Prodrug conversion in C57BL/6 mouse kidney assessed as Cmax of TFV metabolite at 10 mg/kg, po measured for 24 hrs by LC-MS/MS analysis; format: ADME, organism-based; conditions: in vivo; how it was run: as §1
[10] = Prodrug conversion in C57BL/6 mouse plasma assessed as Tmax of TFV metabolite at 10 mg/kg, po measured for 24 hrs by LC-MS/MS analysis; format: ADME, organism-based; conditions: in vivo; how it was run: as §2
[11] = Prodrug conversion in C57BL/6 mouse kidney assessed as AUC (0 to 24 hrs) of TFV metabolite at 10 mg/kg, po measured for 24 hrs by LC-MS/MS analysis; format: ADME, organism-based; conditions: in vivo; how it was run: as §1
[12] = Prodrug conversion in C57BL/6 mouse kidney assessed as Tmax of TFV metabolite at 10 mg/kg, po measured for 24 hrs by LC-MS/MS analysis; format: ADME, organism-based; conditions: in vivo; how it was run: as §1
[13] = Clearance in C57BL/6 mouse plasma at 10 mg/kg, po measured for 24 hrs by LC-MS/MS analysis; format: ADME, organism-based; conditions: in vivo; how it was run: as §2
[14] = Prodrug conversion in C57BL/6 mouse liver assessed as AUC (0 to 24 hrs) of TFV metabolite at 10 mg/kg, po measured for 24 hrs by LC-MS/MS analysis; format: ADME, organism-based; conditions: in vivo; how it was run: as §1
[15] = Metabolic stability in human liver microsomes assessed as half life; format: ADME, Microsome
How it was run: (§3)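 Human liver microsomes (1 mg/mL) in 100 mM potassium phosphate were preincubated with 3 µM test compound (final) at 37 °C for 5 min, then started with NADPH. Duplicate aliquots at 0, 15, 30, 60 and 120 min were quenched in cold MeOH with internal standard and analysed by LC–MS/MS. Values were normalized to 0 min; a no-NADPH control was read at 120 min.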

[16] = Tmax in C57BL/6 mouse kidney at 10 mg/kg, po measured for 24 hrs by LC-MS/MS analysis; format: ADME, organism-based; how it was run: as §1
[17] = Tmax in C57BL/6 mouse brain at 10 mg/kg, po measured for 24 hrs by LC-MS/MS analysis; format: ADME, organism-based; how it was run: as §1
[18] = Ratio of AUC (0 to 24 hrs) of prodrug to TFV metabolite in C57BL/6 mouse kidney at 10 mg/kg, po measured for 24 hrs by LC-MS/MS analysis; format: ADME, organism-based; conditions: in vivo; how it was run: as §1
[19] = Stability in human liver microsomes assessed as compound remaining at 3 uM pretreated for 5 mins followed by NADPH addition measured upto 120 mins by LC-MS/MS analysis; format: ADME, Microsome; conditions: 2.083 h, time < 125 min; how it was run: as §3
[20] = Half life in C57BL/6 mouse plasma at 10 mg/kg, po measured for 24 hrs by LC-MS/MS analysis; format: ADME, organism-based; conditions: in vivo; how it was run: as §2
[21] = Volume of distribution in C57BL/6 mouse plasma at 10 mg/kg, po measured for 24 hrs by LC-MS/MS analysis; format: ADME, organism-based; conditions: in vivo; how it was run: as §2
[22] = Tmax in C57BL/6 mouse liver at 10 mg/kg, po measured for 24 hrs by LC-MS/MS analysis; format: ADME, organism-based; how it was run: as §1

CCCCCCCCCCCCCCCCSCCCOP(=O)(O)CO[C@H](C)Cn1cnc2c(N)ncnc21.N
Cmax [1]: 1440 ng/mL | CL [2]: 147 mL/min/kg | Ratio [3]: 0.222 | selectivity ratio [4]: 4980 | AUC [5]: 657 ng·h/mL | Cmax [6]: 39.4 ng/mL | Tmax [7]: 4 h | Ratio [8]: 0.333 | Cmax [9]: 695 ng/mL | Tmax [10]: 4 h | AUC [11]: 14600 ng·h/mL | Tmax [12]: 4 h | CL [13]: 147 mL/min/kg | AUC [14]: 29100 ng·h/mL

C[C@H](Cn1cnc2c(N)ncnc21)OCP(=O)(O)OCCCOCCCCCCCCCCCCCCCC(F)(F)F.N
half-life [15]: 2 h

COC(=O)CCCCCCCCCCCCCCCSCCCOP(=O)(O)CO[C@H](C)Cn1cnc2c(N)ncnc21
selectivity ratio [4]: > 70

C[C@H](Cn1cnc2c(N)ncnc21)OCP(=O)(O)OCCCSCCCCCCCCCCCCc1ccc(F)cc1.N
Cmax [1]: 3980 ng/mL | CL [2]: 134 mL/min/kg | Ratio [3]: 0.877 | selectivity ratio [4]: > 11100 | AUC [5]: 635 ng·h/mL | Tmax [16]: 4 h | Tmax [17]: 4 h | Tmax [7]: 24 h | Ratio [18]: 0.322 | Cmax [9]: 1420 ng/mL | Tmax [10]: 4 h | AUC [11]: 23800 ng·h/mL | Tmax [12]: 24 h | CL [13]: 134 mL/min/kg | AUC [14]: 72500 ng·h/mL

CCCCCCCCCCCCCSCCCCCCOP(=O)(O)CO[C@H](C)Cn1cnc2c(N)ncnc21
selectivity ratio [4]: > 1370

CCCCCCCSCCCCCCCCCCCCOP(=O)(O)CO[C@H](C)Cn1cnc2c(N)ncnc21
selectivity ratio [4]: > 296

C[C@H](Cn1cnc2c(N)ncnc21)OCP(=O)(O)OCCCSCCCCCCCCCCC#Cc1ccc(F)cc1
selectivity ratio [4]: > 10000

C[C@H](Cn1cnc2c(N)ncnc21)OCP(=O)(O)OCCCSCCCCCCCCCCCCC#C[Si](C)(C)C
selectivity ratio [4]: > 4170

C#CCCCCCCCCCCCCCCSCCCOP(=O)(O)CO[C@H](C)Cn1cnc2c(N)ncnc21
selectivity ratio [4]: > 3570

CCCCCCCCCCSCCCCCCCCCOP(=O)(O)CO[C@H](C)Cn1cnc2c(N)ncnc21
selectivity ratio [4]: > 1720

C[C@H](Cn1cnc2c(N)ncnc21)OCP(=O)(O)OCCCSCCCCCCCCCCCOc1ccccc1.N
selectivity ratio [4]: > 8060 | Stability [19]: 69%

C[C@H](Cn1cnc2c(N)ncnc21)OCP(=O)(O)OCCCSCCCCCCCCCCCOC1CCCCC1
selectivity ratio [4]: > 542

CCCCCCCCCCCCCCCCCSCCOP(=O)(O)CO[C@H](C)Cn1cnc2c(N)ncnc21
selectivity ratio [4]: 7150

C[C@H](Cn1cnc2c(N)ncnc21)OCP(=O)(O)OCCCSCCCCCCCCCCCCC1CCCCC1.N
Cmax [1]: 3900 ng/mL | CL [2]: 85.8 mL/min/kg | Ratio [3]: 0.411 | selectivity ratio [4]: > 2000 | AUC [5]: 740 ng·h/mL | Tmax [16]: 4 h | Cmax [6]: 47.8 ng/mL | Tmax [7]: 24 h | t1/2 [20]: 3.07 h | Vd [21]: 228 L/kg | Ratio [8]: 1.44 | Ratio [18]: 0.488 | Tmax [10]: 4 h | Tmax [22]: 4 h | AUC [11]: 22100 ng·h/mL | Tmax [12]: 24 h | CL [13]: 85.8 mL/min/kg | AUC [14]: 66600 ng·h/mL

C[C@H](Cn1cnc2c(N)ncnc21)OCP(=O)(O)OCCCSCCCCCCCCCCCCc1ccccc1
selectivity ratio [4]: > 12500

C[C@H](Cn1cnc2c(N)ncnc21)OCP(=O)(O)OCCCSCCCCCCCCCCCCC#CC(C)(C)C
selectivity ratio [4]: > 516

C[C@H](Cn1cnc2c(N)ncnc21)OCP(=O)(O)OCCCSCCCCCCCCCCCCCCC(C)(C)C
selectivity ratio [4]: 138

C[C@H](Cn1cnc2c(N)ncnc21)OCP(=O)(O)OCCCSCCCCCCCCCCCSc1ccccc1
selectivity ratio [4]: > 594

CCCCCCCCCCCCCCSCCCOP(=O)(O)CO[C@H](C)Cn1cnc2c(N)ncnc21
selectivity ratio [4]: > 16700

CCCCCCCCCCCCSCCCOP(=O)(O)CO[C@H](C)Cn1cnc2c(N)ncnc21
selectivity ratio [4]: > 532

C[C@H](Cn1cnc2c(N)ncnc21)OCP(=O)(O)OCCCSCCCCCCCCCCC#Cc1ccccc1
selectivity ratio [4]: > 12500

CC(C)[Si](C#CCCCCCCCCCCCSCCCOP(=O)(O)CO[C@H](C)Cn1cnc2c(N)ncnc21)(C(C)C)C(C)C
selectivity ratio [4]: 224

C[C@H](Cn1cnc2c(N)ncnc21)OCP(=O)(O)OCCCSCCCCCCCCCCC#CC1CCCCC1
selectivity ratio [4]: > 7580

C[C@H](Cn1cnc2c(N)ncnc21)OCP(=O)(O)OCCCSCCCCCCCCCCCOc1ccc(F)cc1.N
selectivity ratio [4]: 6250 | Stability [19]: 85%

CCCCSCCCCCCCCCCCCCCCOP(=O)(O)CO[C@H](C)Cn1cnc2c(N)ncnc21
selectivity ratio [4]: > 331

CCCCCCCCCCCCCCCCOCCCOP(=O)(O)CO[C@H](C)Cn1cnc2c(N)ncnc21 [TENOFOVIR EXALIDEX]
selectivity ratio [4]: 5420
